This is a sample that favours compounds with a hit; in the whole collection about 4.1% have one here.
UBC13 inh: human UBC13 polyubiquitination inhibition. P61088. UBC13 polyubiquitin chain formation, TR-FRET. inhibition, % at 20 µM. 0.47% of 330,000 active. AID 485273; in the data active = inhibition above about 45%, passing the limit was not always enough; inconclusive = no clear call, values can overlap the other calls
Mdm2-MdmX inh: human Mdm2/MdmX binding inhibition. SaOS-2 split-luciferase Mdm2/MdmX complementation, luminescence. AID 485346. 3% of 330,000 active. inhibition, % at 8 µM;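 active = inhibition of at least 50% at 8 µM in the primary screen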
Target sequence (O15151 whole entry, looked up): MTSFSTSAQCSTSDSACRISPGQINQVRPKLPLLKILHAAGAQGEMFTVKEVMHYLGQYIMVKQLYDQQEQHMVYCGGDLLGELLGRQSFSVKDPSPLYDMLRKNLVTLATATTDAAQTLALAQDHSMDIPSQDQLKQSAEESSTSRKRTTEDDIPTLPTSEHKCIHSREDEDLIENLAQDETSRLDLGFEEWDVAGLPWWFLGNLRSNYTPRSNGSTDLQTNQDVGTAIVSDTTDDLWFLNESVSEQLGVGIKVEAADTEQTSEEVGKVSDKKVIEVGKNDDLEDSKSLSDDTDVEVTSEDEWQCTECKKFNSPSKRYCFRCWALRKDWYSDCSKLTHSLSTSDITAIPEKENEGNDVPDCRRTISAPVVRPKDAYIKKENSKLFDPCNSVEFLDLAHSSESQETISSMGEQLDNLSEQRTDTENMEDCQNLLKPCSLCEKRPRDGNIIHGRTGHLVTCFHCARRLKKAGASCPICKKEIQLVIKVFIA
Target sequence (Q00987 whole entry, looked up): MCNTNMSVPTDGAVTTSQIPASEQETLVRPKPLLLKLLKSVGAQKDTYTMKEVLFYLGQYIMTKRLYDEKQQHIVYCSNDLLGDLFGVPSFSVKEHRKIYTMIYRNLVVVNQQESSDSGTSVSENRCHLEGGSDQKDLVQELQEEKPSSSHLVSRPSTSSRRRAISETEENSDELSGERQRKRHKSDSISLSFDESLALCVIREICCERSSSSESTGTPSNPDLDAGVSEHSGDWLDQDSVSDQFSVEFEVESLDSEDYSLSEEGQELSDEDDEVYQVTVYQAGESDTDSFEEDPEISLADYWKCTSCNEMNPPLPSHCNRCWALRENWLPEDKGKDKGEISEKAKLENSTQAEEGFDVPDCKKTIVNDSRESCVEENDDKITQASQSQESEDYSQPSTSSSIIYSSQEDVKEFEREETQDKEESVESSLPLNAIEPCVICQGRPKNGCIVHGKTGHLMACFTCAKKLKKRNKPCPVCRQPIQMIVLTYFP
UPR XBP1 act: adaptive UPR (XBP1) activation. activation, % at 20 µM. 0.33% of 330,000 active. CHO-XBP1 luciferase reporter, IRE1-XBP1 UPR activation, luminescence; percent of tunicamycin response, DMSO as zero;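 active = versus positive control, 20 µM dose yields 30% or more activation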;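 note: 100% = tunicamycin at 10 µg/mL and 0% = DMSO only wells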
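assay system = CHO-XBP1 luciferase reporter cells | amount = 1000 cells/well | buffer or medium = F12 plus 10% FBS | compound dosing = single point, 20 µM final compound, 1% DMSO | incubation = 16-18 h cell attachment at 37 °C, then 6 h compound exposure | detection = Steady-Glo luminescence read | controls = tunicamycin 10 µg/mL and vehicle-only wells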
UPR CHOP act: apoptotic UPR (CHOP) activation | AID 449763 | 0.34% of 330,000 active | CHO-CHOP luciferase reporter, luminescence; percent of tunicamycin response over DMSO baseline | activation, % at 10 µM;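 active = at 10 µM dose, activation of 40% or more, normalized to positive control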;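 note: 100% = tunicamycin at 10 µg/mL and 0% = DMSO alone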
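Dosing – one dose, 10 µM in 0.5% DMSO · System – CHO-CHOP cells, stable luciferase reporter of PERK-eIF2a-CHOP signalling · Input – 500 cells/well · Control set – tunicamycin 10 µg/mL final as positive, DMSO-only wells as negative · Timing – 6 h compound treatment, 37 °C · Measure – % activation vs tunicamycin · Technique – luminescence read with Steady-Glo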
Apaf1 inhib: blocks human Apaf-1 apoptosome activity; reconstituted apoptosome caspase-3 activity, DEVD-Rh110 fluorescence; 0.71% of 330,000 active; O14727; inhibition, % at 20 µM; active = inhibition of at least 40% at 20 µM;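 note: plate controls were DMSO wells for no effect and DEVD-CHO caspase inhibitor wells for full effect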
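System: reconstituted apoptosome with Apaf-1, cytochrome c, caspase-9, procaspase-3, dATP; Signal: Rh110 fluorescence intensity; Schedule: 30 min compound preincubation, 50 min activation, room temperature; Reagent: cytochrome c trigger plus (Z-DEVD)2-Rh110 caspase-3 substrate.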
CHOP UPR conf: apoptotic UPR (CHOP) activation, confirmed; activation, % at 10 µM; CHO-CHOP cells, CHOP-luciferase reporter luminescence; percent of tunicamycin response, DMSO as zero; 64% of 1,000 active; shares compounds with UPR CHOP act; AID 463112; in the data active = activation above about 33%;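 note: 0% = DMSO wells and 100% = tunicamycin 10 µg/mL wells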
XBP1 UPR conf: confirmation of adaptive unfolded protein response (XBP1) activators. shares compounds with UPR XBP1 act. CHO-XBP1 IRE1-XBP1 luciferase reporter, luminescence. activation, % at 20 µM. 63% of 1,000 active;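 active = reporter signal at least 30% of the positive control's activation in two or more of four replicate wells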;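 note: plate controls were DMSO negative control for no effect and tunicamycin 10 µg/mL positive control for full effect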
Active calls of the source: *; ? = inconclusive; . = no result shown.

SMILES	UBC13 inh	Mdm2-MdmX inh	UPR XBP1 act	UPR CHOP act	Apaf1 inhib	CHOP UPR conf	XBP1 UPR conf
COCCn1c(=NC(=O)CCS(=O)(=O)c2ccccc2)sc2cc(C(=O)OC)ccc21	4.1	19.3	1.4	0.1	-8.0	.	.
CSc1ncnc2c1cnn2-c1ccc(C)cc1C	-1.5	3.3	0.3	2.3	2.6	.	.
CC1=NN(c2cccc(F)c2)C(=O)/C1=C/c1ccc(N(C)C)cc1	-102.2	12.9	1.1	5.0	7.0	.	.
CN(CC(=O)Nc1ccccc1Br)C(=O)c1cc(Cl)nc2ccccc12	2.7	9.1	-1.1	-1.3	-0.6	.	.
O=C(N/N=C/C=C/c1ccccc1[N+](=O)[O-])c1cccs1	-1.9	11.3	-0.5	3.7	3.1	.	.
Cc1ccc(C)c(NC(=S)c2ccccn2)c1	-2.4	10.0	33.2*	125.2*	-0.2	112.0*	12.7
CCN(CC)C(=O)Cn1cc(C(=O)C(=O)N(C)C2CCN(C)CC2)c2ccccc21	1.0	4.5	-2.4	-0.2	7.4	.	.
COC(=O)c1c(-c2cccnc2)csc1NC(=O)c1ccc2c(c1)OCO2	0.9	-8.7	-1.2	3.5	5.0	.	.
CCN(CC)S(=O)(=O)c1ccc(N/N=C(\C)c2ccc3c(c2)OCO3)c([N+](=O)[O-])c1	-36.1	-3.3	210.6*	155.0*	-41.3	62.6*	155.4*
CC1(C)Cc2ccccc2C(/C(=N\Nc2cccc(Cl)c2)C(N)=O)=N1	4.9	19.9	-4.2	0.4	18.1	.	.
CC(=O)Nc1ccc(S(=O)(=O)N2CCN(C(=O)c3ncoc3-c3ccc(F)cc3)CC2)cc1	-6.3	15.5	-1.7	-2.0	-1.3	.	.
COc1ccc(NC(=O)Cn2nnc(C(=O)NCc3ccc(C)cc3)c2N)cc1OC	-5.5	14.1	-1.6	-0.4	-0.8	.	.
Cc1cc(N(C)C)ccc1N=Nc1ccc2ncccc2c1	-214.6	-118.1	-1.5	-1.3	30.1	.	.
COc1ccc(N=c2oc3c(OC)cccc3cc2C(=O)NCc2ccco2)cc1OC	-23.9	40.1	44.5*	75.5*	26.5	45.3*	16.8
Cn1c2ccccc2c2cc(/C=N/NC(=O)c3cc(O)ccc3O)ccc21	-0.9	15.3	33.4*	168.8*	31.8	84.1*	87.2*
CCN(CC)c1ccc(C(=O)OCc2cc(=O)oc3cc(O)ccc23)cc1	-15.9	36.3	78.2*	54.1*	11.5	22.0	.
COc1ccc(/C=C/c2nc3cc(-c4ccccc4)ccc3o2)cc1O	4.5	10.4	38.7*	45.2*	22.2	50.0*	29.2*
Cn1nc(C(F)(F)F)c(/C=N/OC(=O)c2ccccc2)c1SCc1ccccc1Cl	6.4	46.5	91.0*	52.2*	4.7	99.6*	114.7*
Cc1oc2c(c(=O)c1C)C(=O)CC(c1ccccc1)C2 (stereo unspecified)	2.4	15.9	2.9	-0.5	-17.5	.	.
Oc1ccc(/C=N/Nc2ncnc3c2ncn3Cc2ccccc2)cc1O	-15.5	-13.2	136.2*	222.6*	-1.4	66.9*	75.8*
CCC(C)NC(=O)Cn1c(=O)n(-c2ccccc2)c(=O)c2ccc(C(=O)NCc3ccco3)cc21 (stereo unspecified)	3.2	46.5	-1.9	0.6	-5.7	.	.
Oc1ccc(/C=N/Nc2cc(N3CCOCC3)nc(N3CCOCC3)n2)cc1O	3.6	-25.9	58.7*	267.6*	27.4	100.0*	42.0*
COc1cccc(-c2nc(-c3ccc(NC(=O)c4ccncc4)cc3)no2)c1	1.4	-8.3	1.7	1.1	-3.2	.	.
COc1cc(C(=O)Oc2ccc3c(c2)OCC3=O)cc(OC)c1OC	-5.3	12.4	43.1*	45.7*	1.3	0.1	16.8
CC1=C(CC/C(C)=N/NC(N)=S)C(C)(C)CCC1	14.3	10.3	57.6*	150.7*	2.5	47.5*	54.7*
SMILES	UBC13 inh	Mdm2-MdmX inh	UPR XBP1 act	UPR CHOP act	Apaf1 inhib	CHOP UPR conf	XBP1 UPR conf
COc1cc(OC)c2c(C)cc(=O)oc2c1C(CCN1CCOCC1)c1ccc2c(c1)OCO2 (stereo unspecified)	24.9	10.1	2.1	1.2	35.4	.	.
COc1ccc(/C=c2\s/c(=C/C(=O)c3ccc(C)cc3)[nH]c2=O)cc1OC	-57.1	28.4	1.0	3.0	2.7	.	.
COc1ccc(OC)c(NC(=O)c2ccc3c(=O)n(CCc4ccccc4)c(=S)[nH]c3c2)c1	0.1	46.4	36.1*	46.4*	9.3	7.4	16.2
O=C(N/N=C/c1ccc(O)c(O)c1)c1ccc(CSc2cccc3cccnc23)cc1	2.1	10.6	50.8*	106.2*	-6.3	23.4	54.4*
Cc1ccc(-c2nc(N/N=C/c3cccc([N+](=O)[O-])c3)c3ccccc3n2)cc1	-13.2	25.8	193.9*	164.6*	-0.5	89.4*	223.3*
Cc1ccc2sc(-c3ccc(NC(=O)c4cc(-n5cnnc5)ccc4Cl)cc3)nc2c1	7.5	-84.7	69.4*	85.3*	-0.8	18.9	20.3
CCOc1ccc(NC(=S)NC(=O)/C=C/c2ccc(OC)c(OC)c2)c([N+](=O)[O-])c1	-19.5	38.5	167.7*	60.6*	17.2	48.9*	251.1*
CCc1ccc2[nH]c(=O)c(CN(Cc3ccc(F)cc3)C(c3nnnn3CCN3CCOCC3)C(C)C)cc2c1 (stereo unspecified)	32.6	-15.6	38.5*	55.0*	25.3	-2.3	0.1
CCCS(=O)(=O)N1CCCC(C(=O)NCC2CCCO2)C1 (stereo unspecified)	-10.8	-2.5	0.7	0.1	6.9	.	.
Cc1ccc(-n2nc3cc(C)c(NC(=S)NC(=O)/C=C/c4ccco4)cc3n2)cc1	?	6.4	56.1*	65.0*	7.9	128.0*	114.2*
Cc1cc(C)c(C)c(S(=O)(=O)NCc2ccc(C(=O)N3CCCCC3)cc2)c1C	4.8	9.1	-2.5	1.3	6.6	.	.
Cc1ccc(-c2nn3c(C)nnc3c3ccccc23)cc1S(=O)(=O)NCCN1CCOCC1	10.4	23.6	1.8	2.5	7.1	.	.
COc1ccccc1Nc1nc(C)cc(C)c1C(N)=O	-6.3	18.9	-2.8	0.5	5.4	.	.
COc1ccccc1NC(=O)CN1CCN(C2c3ccccc3-c3ccccc32)CC1	4.0	38.2	-4.8	-2.4	7.3	.	.
CC1CCCCC1N1CN=C(Nc2nc3ccccc3s2)NC1 (stereo unspecified)	-1.5	4.3	90.3*	45.6*	16.3	86.4*	99.0*
Cc1[nH]c2ccccc2c1CN1CCC(Cc2ccccc2)CC1	6.6	45.9	33.2*	45.9*	-5.6	46.8*	20.7
Cc1ccc(CNC(=O)Cn2c(=O)c3sccc3n(Cc3ccc([N+](=O)[O-])cc3)c2=O)cc1	-2.4	0.8	0.2	2.3	-14.7	.	.
